hERG protect: hERG rescue from dofetilide block, primary screen, cell-based, CHO-hERG, FluxOR thallium flux, dofetilide IC70 | dofetilide IC70 present | activation (rescue from dofetilide block), less the hit threshold, % at 10 µM | 310,000 tested, 0.51% active;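 active = activation above the mean of controls blocked by dofetilide plus 5 SD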;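 note: thallium influx through hERG after potassium depolarization seen as dye fluorescence rise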
KCNQ1 act: potentiators or activators of KCNQ1 channel, primary screen, cell-based, thallium flux, high-throughput | Potassium voltage-gated channel subfamily KQT member 1 (Homo sapiens), P51787 | CHO-K1 KCNQ1, thallium flux FluxOR fluorescence; stronger effect = higher value | B-score at 10 µM | 310,000 tested, 0.35% active;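 active = fluorescence ratio B-score, a plate-corrected score, at least three library SD, with initial intensity B-score within 5 SD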
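Material: CHO-K1 cells stably expressing KCNQ1. Medium: assay buffer for compound exposure, DMSO matched across wells. Reagent: K+/Tl+ depolarizing stimulus. Compound dosing: single-concentration screen. Times: 37 °C overnight plating, 90-min dark dye load, 20-min compound pretreatment. Technique: FluxOR Tl+ flux fluorescence.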
KCNK3 inh: human KCNK3 channel inhibitors, primary screen, CHO cells, FluxOR thallium flux, B-score | Potassium channel subfamily K member 3 (Homo sapiens), O14649 | FluxOR fluorescence; stronger effect = lower value | B-score at 10 µM | 340,000 tested, 0.84% active | AID 602410, 2012;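 active = B-score under library mean minus 4 SD, starting fluorescence ratio at most library mean plus 5 SD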;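 note: more negative B-score means stronger inhibition of thallium flux through KCNK3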
Kir21 block: inhibitors of mouse Kir2.1 inward-rectifier potassium channel; Inward rectifier potassium channel 2 (Mus musculus), P35561; HEK293-Kir2.1, FluxOR thallium flux fluorescence; stronger effect = lower value; B-score at 10 µM; 310,000 tested, 0.85% active;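 active = fluorescence ratio B-score at or below minus 3 SD of library scores, with starting-brightness B-score within 2 SD, cut at about -4.2 in these data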;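 note: channel flux triggered by added potassium and thallium sulfate stimulus; B-score of peak minus minimum fluorescence over baseline after thallium stimulus; more negative B-score means stronger Kir2.1 block with less thallium influx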
KCNQ1 block: inhibitors of human KCNQ1 channel, primary screen, cell-based, thallium flux, high-throughput; CHO-K1 KCNQ1, FluxOR thallium flux fluorescence; stronger effect = higher value; B-score at 10 µM; Potassium voltage-gated channel subfamily KQT member 1 (Homo sapiens), P51787; 310,000 tested, 1.3% active;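 active = compounds whose thallium flux B-score, printed positive for inhibition, exceeds three library SD while starting fluorescence stays within three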;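 note: channel opened by potassium depolarization with thallium stimulus after 20 min compound exposure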
KCNK9 inh: KCNK9 potassium channel inhibitors, primary screen, HEK293 cells, thallium flux; Potassium channel subfamily K member 9 (Homo sapiens), Q9NPC2; FluxOR thallium flux fluorescence; stronger effect = lower value; B-score at 10 µM; 310,000 tested, 1.2% active; AID 488922, 2010;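 active = ratio B-score over 3 SD below the library mean, with starting fluorescence within 5 SD of its mean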;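 note: negative B-score means less thallium flux so channel inhibition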
KCNQ1 inh valid: KCNQ1 potassium channel inhibitors, confirmation, cell-based, Tl flux, duplicate | shares compounds with KCNQ1 block | KCNQ1 cell line, FluxOR thallium flux fluorescence | inhibition, % at 10 µM | 1,600 tested, 93% active | AID 588353, 2011;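 active = primary screen active, with duplicate mean exceeding buffer control mean plus 3 SD of buffer wells, cut at about 28% in these data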;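 note: 0% = buffer control ratio and 100% = XE991 inhibitor control ratio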
CHO KCNQ1 ctr: thallium flux effects in parental CHO cells, counter-screen for KCNQ1 inhibitor project, cell-based, Tl flux. shares compounds with KCNQ1 block. 1,600 tested, 21% active. AID 588366, 2011. fluorescence ratio (Tl flux) at 10 µM. parental CHO-K1, FluxOR thallium flux fluorescence ratio; stronger effect = lower value; zero means no signal rise above baseline;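 active = mean of duplicate thallium-flux fluorescence ratios in parental host cells more than 5 SD below the buffer control mean, cut at about 0.38 in these data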;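 note: ratio is peak minus minimum fluorescence divided by baseline fluorescence; actives read low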
KCNQ1 APC inh: KCNQ1 channel inhibitors, confirmation, orthogonal assay, cell-based, automated electrophysiology; shares compounds with KCNQ1 block; KCNQ1-CHO cells, automated patch clamp current; calls only at 10 µM; 490 tested, 20% active; AID 624120, 2012;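 active = KCNQ1 current drop exceeding 3 SD of negative control wells, seen in both duplicate runs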;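 note: steady state current during a 2 s step from -80 to +40 mV; negative values mean current inhibition and positive values mean potentiation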
KCNQ2 inh: KCNQ2 channel inhibition, selectivity assay for KCNQ1 inhibitor project, cell-based; shares compounds with KCNQ1 block; KCNQ2 cells, FluxOR thallium flux fluorescence; inhibition, % at 10 µM; 1,600 tested, 71% active; AID 651746, 2012;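 active = mean percent inhibition of the KCNQ2 thallium signal more than 5 SD above the buffer-only control wells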;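 note: KCNQ2 expressed in CHO cells; 0% = buffer control wells and 100% = XE-991 inhibitor control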
Target sequence (O88943 whole entry, looked up): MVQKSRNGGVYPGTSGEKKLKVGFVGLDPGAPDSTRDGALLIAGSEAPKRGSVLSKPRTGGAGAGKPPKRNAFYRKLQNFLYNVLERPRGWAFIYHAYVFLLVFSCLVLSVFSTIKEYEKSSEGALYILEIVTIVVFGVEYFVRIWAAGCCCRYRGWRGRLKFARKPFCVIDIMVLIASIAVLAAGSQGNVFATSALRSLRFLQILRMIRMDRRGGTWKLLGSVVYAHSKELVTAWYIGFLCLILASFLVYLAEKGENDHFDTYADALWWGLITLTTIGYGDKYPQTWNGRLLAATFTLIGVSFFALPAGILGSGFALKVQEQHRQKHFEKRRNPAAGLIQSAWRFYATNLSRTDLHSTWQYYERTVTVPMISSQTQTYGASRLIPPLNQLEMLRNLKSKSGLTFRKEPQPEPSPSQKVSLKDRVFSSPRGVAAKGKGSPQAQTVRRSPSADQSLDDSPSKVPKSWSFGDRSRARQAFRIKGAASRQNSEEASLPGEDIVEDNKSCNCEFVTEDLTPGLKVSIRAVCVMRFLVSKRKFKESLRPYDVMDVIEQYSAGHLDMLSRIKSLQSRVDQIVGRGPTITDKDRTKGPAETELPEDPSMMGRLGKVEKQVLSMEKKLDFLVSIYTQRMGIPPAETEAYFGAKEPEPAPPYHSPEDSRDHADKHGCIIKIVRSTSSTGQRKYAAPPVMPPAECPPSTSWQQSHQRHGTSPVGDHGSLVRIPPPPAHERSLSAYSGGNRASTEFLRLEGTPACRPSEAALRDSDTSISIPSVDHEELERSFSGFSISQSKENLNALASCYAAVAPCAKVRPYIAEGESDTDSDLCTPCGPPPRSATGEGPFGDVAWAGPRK
KCNQ1 KCNE1 spec: KCNQ1/KCNE1 channel inhibition, selectivity assay for KCNQ1 inhibitor project, CHO-K1 cells, thallium flux, FluxOR | shares compounds with KCNQ1 block | FluxOR thallium flux fluorescence | inhibition, % at 10 µM | 1,600 tested, 77% active | AID 652147, 2013;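 active = mean percent inhibition of duplicate wells above the buffer-only control mean plus 3 SD of those controls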;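 note: 0% = buffer only wells and 100% = XE-991 inhibitor control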
Numbers without * were called inactive; i = inactive; nt = no result given; + = active, no number. Shown are actives, neighbours in structure and some others; about 3.7% of the full set was active somewhere.

SMILES	hERG protect	KCNQ1 act	KCNK3 inh	Kir21 block	KCNQ1 block	KCNK9 inh	KCNQ1 inh valid	CHO KCNQ1 ctr	KCNQ2 inh	KCNQ1 KCNE1 spec	others
CSCCC(NC(=O)c1ccccc1)C(=O)NCCCSc1ccccc1 (stereo unspecified)	nt	nt	i	nt	nt	nt	nt	nt	nt	nt
Cc1ccc2c(C(=O)N3CCN(c4ccccc4)CC3)cc(-c3cccnc3)nc2c1C	-18	i	i	0.34	8*	i	92*	0.46	i	192%*	KCNQ1 APC inh=i
COc1ccc(Nc2ccccc2NC(=O)c2ccccc2Br)cc1	-8	i	i	-1.3	11*	i	89*	0.44	94%*	90%*
O=C1CC(Cc2ccccc2)C(=O)N1CCc1ccc2c(c1)OCO2 (stereo unspecified)	-5	i	i	-0.08	i	i	nt	nt	nt	nt
CCCCCOc1ccc(Br)cc1CSC(=N)N	-27	i	i	-12*	9*	i	125*	0.37*	86%*	94%*
O=C(Nc1ccc(Cl)cc1)NC1CCCCC1Cc1ccco1 (stereo unspecified)	-9	i	i	-0.74	8*	i	126*	0.44	77%*	102%*	KCNQ1 APC inh=+
CCC(C)c1ccc(NC(=S)NCc2ccccc2OC)cc1 (stereo unspecified)	-23	i	i	2.4	9*	i	62*	0.52	69%*	66%*
Cc1ccc(COc2ccsc2-c2n[nH]c(=S)n2C)cc1	-15	i	i	-0.03	i	i	nt	nt	nt	nt
Cc1ccc(Nc2nc3nonc3[nH]c2=O)cc1Cl	-13	i	i	-0.01	9*	i	29*	0.49	i	i
CCN(CC)C(C(=O)NC1CCCCC1)c1ccc(C)cc1 (stereo unspecified)	-11	i	i	1.1	7*	i	75*	0.45	65%*	110%*
O=C(Nc1ccc(Oc2cccnc2)cc1)C1CCN(Cc2ccccc2F)CC1	-8	i	i	0.28	i	i	nt	nt	nt	nt
COC(=O)c1cc(=O)n(CCc2ccc(OC)cc2)c(=Nc2ccc(F)c(Cl)c2)s1	-12	i	i	-0.75	i	i	nt	nt	nt	nt
Cc1ccc(CN2CCN(C(=O)c3cccc4ccccc34)CC2)cc1	-11	i	i	-3.8	i	i	nt	nt	nt	nt
O=C(c1ccccc1)c1cccc(NC(=O)c2ccco2)c1	-15	i	i	-0.12	i	i	nt	nt	nt	nt
Cc1c(NC(=S)NC(=O)c2cccc(Br)c2)c(=O)n(-c2ccccc2)n1C	-8	i	i	-0.12	i	i	nt	nt	nt	nt
CCCn1c(=O)n(C)c(=O)c2c(SCC(=O)NC34CC5CC(CC(C5)C3)C4)nc(CC(C)C)nc21	-19	i	i	0.13	8*	i	136*	0.32*	88%*	148%*
CCCC1CCC(c2ccc(OCC)cc2)=CC1=O (stereo unspecified)	-3	i	i	1	i	i	nt	nt	nt	nt
CC(C)NC(=O)c1sc2nc(-c3cccs3)cc(-c3cccs3)c2c1N	-10	i	nt	2	6*	i	198*	0.28*	i	i
CCN1/C(=C\c2ccc3cc(C)ccc3[n+]2CC)Sc2cc(C)c(C)cc21	-15	i	i	-6	17*	i	170*	0.26*	i	i
CCOC(=O)c1c(NC(=O)CSc2nnc(-c3c[nH]c4ccccc34)n2C)sc2c1CCCC2	-21	i	i	0	7*	i	64*	0.46	65%*	i
O=C(Nc1cccc(Cl)c1)Nc1cnccn1	-3	i	i	0.45	i	i	nt	nt	nt	nt
O=C(Nc1ccccc1)OCCc1ccccn1	nt	nt	i	nt	nt	nt	nt	nt	nt	nt
Cc1ccc(S(=O)(=O)/N=C(\c2ccccc2)N(C)S(=O)(=O)c2ccc(C)cc2)cc1	-8	i	i	0.46	i	i	nt	nt	nt	nt
COc1cccc(OCc2cc(C(=O)N3CCC(c4ccncc4)CC3)no2)c1	-13	i	i	-0.02	8*	i	111*	0.48	135%*	98%*	KCNQ1 APC inh=i
Cc1cccc(NC(=O)C(C)C(=O)c2ccccc2)c1 (stereo unspecified)	-8	i	i	-0.24	i	i	nt	nt	nt	nt
SMILES	hERG protect	KCNQ1 act	KCNK3 inh	Kir21 block	KCNQ1 block	KCNK9 inh	KCNQ1 inh valid	CHO KCNQ1 ctr	KCNQ2 inh	KCNQ1 KCNE1 spec	others
CC1CCN(c2nc(-c3cccnc3)nc3scc(-c4ccccc4)c23)CC1	-10	i	i	-0.47	i	i	nt	nt	nt	nt
CC(c1ccccc1)N1C(=O)c2ccc(C(=O)Nc3ccc(Br)cc3C(=O)O)cc2C1=O (stereo unspecified)	-26	i	i	-1.1	12*	i	108*	0.42	i	132%*	KCNQ1 APC inh=i
CC1CN(S(=O)(=O)c2cccc(C(=O)Nc3ccccc3N3CCCCC3)c2)CC(C)O1 (stereo unspecified)	-9	i	i	-0.9	7*	i	76*	0.39	114%*	88%*
O=c1cc(CSc2nc3ccccc3[nH]2)c2ccccc2[nH]1	-13	i	i	0.89	i	i	nt	nt	nt	nt
O=C(Cn1c(=O)n(CC(=O)NCc2ccccc2)c2ccccc21)NCc1ccccc1	1	i	i	1.2	i	i	nt	nt	nt	nt
O=C(c1ccc(F)cc1)N1CCCCC(S(=O)(=O)c2ccccc2)C1=O (stereo unspecified)	-7	i	i	0.02	i	i	nt	nt	nt	nt
O=c1[nH]c(SCc2c(Cl)cccc2Cl)nc2ccccc12	-22	i	i	-0.42	i	i	nt	nt	nt	nt

Screening data (PubChem BioAssay)
